Bioassay records as filed in PubChem.
ASAP1 inh – inhibitors of human ASAP1 ArfGAP activity, primary screen, biochemical, fluorescence polarization; 360,000 tested, 0.19% active; ASAP1-stimulated ARF1 GTP hydrolysis, GDP FP detection; AID 624377, 2012; inhibition, % at 16.5 µM; Arf-GAP with SH3 domain, ANK repeat and PH domain-containing protein 1 (Homo sapiens), …; in the data active = inhibition above about 25%;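 note: 0% = vehicle with enzyme and substrate and 100% = no enzyme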
pPAFAH inh – pPAFAH enzyme inhibitors, primary screen, biochemical, fluorescence polarization, human; recombinant pPAFAH, FP-rhodamine probe fluorescence polarization; inhibition, % at 3.39 µM; 330,000 tested, 1.5% active;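 active = inhibition above the mean inhibition across the screen plus 3 SD, cut at about 25% in these data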;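 note: inhibitors block binding of the rhodamine activity-based probe so polarization drops; 0% = enzyme with DMSO and 100% = wells lacking pPAFAH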
Target sequence (Q13093 whole entry, looked up): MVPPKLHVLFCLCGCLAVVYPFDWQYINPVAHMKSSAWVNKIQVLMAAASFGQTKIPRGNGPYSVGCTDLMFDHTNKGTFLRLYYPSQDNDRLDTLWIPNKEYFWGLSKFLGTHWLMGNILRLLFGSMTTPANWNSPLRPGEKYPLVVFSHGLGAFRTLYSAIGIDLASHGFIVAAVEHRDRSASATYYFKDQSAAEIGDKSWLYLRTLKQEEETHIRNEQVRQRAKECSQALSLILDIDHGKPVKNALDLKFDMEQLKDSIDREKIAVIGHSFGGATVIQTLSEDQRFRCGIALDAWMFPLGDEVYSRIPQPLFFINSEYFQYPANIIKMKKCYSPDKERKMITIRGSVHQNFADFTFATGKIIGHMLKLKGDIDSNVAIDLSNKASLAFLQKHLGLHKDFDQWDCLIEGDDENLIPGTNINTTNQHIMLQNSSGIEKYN
PAFAH1B3 inh – PAFAH1B3 enzyme inhibitors, primary screen, biochemical, fluorescence polarization, human. recombinant PAFAH1B3, FP-rhodamine probe. inhibition, % at 3.39 µM. 340,000 tested, 0.28% active;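 active = inhibition above the screen-wide average of all tested compounds plus 3 SD, cut at about 25% in these data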;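 note: 0% = enzyme with DMSO only and 100% = wells lacking PAFAH1B3 protein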
PAFAH2 inh – PAFAH2 enzyme inhibitors, primary screen, biochemical, fluorescence polarization, human. 340,000 tested, 0.99% active. inhibition, % at 3.39 µM. recombinant PAFAH2, FP-rhodamine activity probe. AID 492956, 2010;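 active = inhibition above the mean over all tested compounds plus 3 SD, cut at about 30% in these data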;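 note: inhibitors block probe labeling of enzyme so polarization drops; 0% = enzyme with DMSO and 100% = wells lacking PAFAH2 protein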
PAFAH1B2 inh – PAFAH1B2 enzyme inhibitors, primary screen, biochemical, fluorescence polarization, human. recombinant PAFAH1B2, FP-rhodamine activity probe. Platelet-activating factor acetylhydrolase IB subunit alpha2 (Homo sapiens), P68402. 340,000 tested, 1.2% active. inhibition, % at 3.39 µM;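 active = inhibition above the mean of all tested compounds plus 3 SD, cut at about 24% in these data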;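 note: 0% = enzyme with DMSO and 100% = wells lacking PAFAH1B2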
ARFGAP1 inh – inhibitors of rat ARFGAP1 GAP activity, primary screen, biochemical, fluorescence polarization, GDP tracer; ADP-ribosylation factor GTPase-activating protein 1 (Rattus norvegicus), Q62848; AID 651572, 2012; 360,000 tested, 0.26% active; Arfgap1-stimulated ARF1 GTP hydrolysis, GDP FP detection; inhibition, % at 16.5 µM;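 active = inhibition above a per-plate limit, mean inhibition of low control wells plus 3 SD, cut at about 25% in these data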;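 note: 0% = DMSO wells with enzyme and 100% = wells lacking Arfgap1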
Target sequence (Q62848 1-136 limits assumed): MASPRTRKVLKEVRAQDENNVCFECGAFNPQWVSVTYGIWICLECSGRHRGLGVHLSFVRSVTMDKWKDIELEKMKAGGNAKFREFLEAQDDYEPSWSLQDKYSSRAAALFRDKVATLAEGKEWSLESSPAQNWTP
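System: truncated rat Arfgap1 GAP domain / Benchmarks: high control wells lacking Arfgap1, low control full reaction with DMSO / Times: compound-enzyme preincubation 20 min, reaction 120 min, detection 60 min, 25 °C / Repeats: one replicate per compound / Also added: human ARF1(Δ1-17)-GTP substrate / Measured by: Tracer-displacement fluorescence polarization with EDTA stop, 620/688 nm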
ARFGAP1 inh conf – ARFGAP1 inhibitor hit confirmation, biochemical, fluorescence polarization, triplicate; shares compounds with ARFGAP1 inh; ARFGAP1-stimulated ARF1 GTP hydrolysis, GDP tracer FP; inhibition, % at 16.5 µM; 890 tested, 30% active; AID 651608, 2012;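 active = average inhibition over triplicates above the hit cutoff set in the earlier primary screen, cut at about 25% in these data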;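 note: 0% = Arfgap1 plus ARF1-GTP with DMSO and 100% = wells lacking Arfgap1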
* marks the source's active call; other numbers are inactive results; . = no result shown. This is a sample that favours compounds with a hit; in the whole collection about 2.8% have one here.

SMILES	ASAP1 inh	pPAFAH inh	PAFAH1B3 inh	PAFAH2 inh	PAFAH1B2 inh	ARFGAP1 inh	ARFGAP1 inh conf
Cc1nc2ccc(NC(=O)C3CCN(S(=O)(=O)c4cccs4)CC3)cc2s1	9	2	-2	0	1	25*	3
O=C1C(Cc2ccccc2)Nc2ncnc(N3CCc4ccccc4C3)c2N1Cc1ccc(Br)cc1 (centres undefined)	.	0	.	.	.	.	.
CCOc1ccc(/C=N/OCC(=O)Nc2cc(S(=O)(=O)N3CCOCC3)ccc2OC)cc1	-7	-2	7	4	4	8	.
O=S(=O)(Nc1ccc(-c2cn3c(n2)SCC3)cc1)c1cc(F)ccc1F	2	.	.	.	.	-2	.
Cc1cccc(NC(=O)c2cccc(S(=O)(=O)NCc3ccccc3)c2)n1	-6	-1	12	-5	10	7	.
CC(=O)NC(c1cccc(F)c1)c1nc(-c2cnn(C)c2)cs1 (centres undefined)	-1	.	.	.	.	13	.
CCc1nc2c(OCC(=O)c3ccc(Cl)cc3Cl)cccn2c1N(C)C(=O)COc1ccccc1	-4	.	.	.	.	1	.
Cc1ccc(Nc2nc(CSc3nnnn3-c3ccccc3)cs2)cc1	1	12	8	2	4	29*	9
CCOc1cc(/C=C2\SC(=N)N(c3nccs3)C2=O)ccc1OCCN1CCOCC1	6	13	15	-6	5	39*	43*
Cc1cc2nc(C(C)(C)C)c(CC3CCCCC3)n2c(C)c1Br	0	.	.	.	.	3	.
Nc1nc(/C=C/c2ccc(F)cc2)nc(-c2ccccc2O)n1	8	-5	-7	-17	-4	4	.
O=C(NNC(=O)c1cccc(S(=O)(=O)N2CCN(c3ccccc3)CC2)c1)c1ccc(Cl)cc1	-10	-3	1	-10	-4	25*	4
CS(=O)(=O)Nc1cccc(C2=NN(S(=O)(=O)c3ccccc3)C(c3ccco3)C2)c1 (centres undefined)	-7	1	7	11	2	32*	-6
CC1(Cc2ccc3c(c2)OCO3)C(=O)Nc2c(Cl)ccc(Cl)c21 (centres undefined)	6	.	.	.	.	-4	.
COc1ccc(-c2cc3cc(OC)c(OC)cc3cn2)cc1	16	0	1	-3	5	29*	31*
Nc1[nH]c(C(=O)c2ccccc2)c(-c2ccccc2C(F)(F)F)c1C(=O)NCCc1c[nH]c2ccccc12	3	.	.	.	.	25*	12
C=C(C)C(=O)OCC(O)COc1ccc(C(C)(C)c2ccc(OCC(O)COC(=O)C(=C)C)cc2)cc1 (centres undefined)	6	-4	8	-4	4	32*	14
O=C(/C=C/c1ccccc1)Nc1nc(-c2ccncc2)cs1	4	-3	-19	-14	-5	35*	62*
COc1ccc(NS(=O)(=O)c2ccc(OCC(=O)N3CCOCC3)cc2)cc1	-3	15	5	0	-4	-11	.
COc1cccc(CN(C)C(=O)C2CCCN(C(=O)c3ccc(Cl)cc3)C2)c1 (centres undefined)	-5	.	.	.	.	2	.
COc1ccc(C(=O)N/N=C/c2cc(Br)ccc2O)cc1OC	13	10	18	0	7	33*	50*
CCCc1ccc(Oc2c(-c3ccc(O)c(C)c3O)n[nH]c2C)cc1	-2	1	6	1	1	8	.
O=C(O)CN1C(=O)/C(=C\c2cccc(OCc3ccccc3F)c2)SC1=S	-5	-14	10	11	12	-16	.
Cc1cc(S(=O)(=O)Nc2cccnc2)c(C)s1	-8	1	6	0	2	25*	8
O=[N+]([O-])c1cccc(-n2cc3ccc([N+](=O)[O-])cc3n2)c1	18	2	-2	-2	-3	40*	45*
SMILES	ASAP1 inh	pPAFAH inh	PAFAH1B3 inh	PAFAH2 inh	PAFAH1B2 inh	ARFGAP1 inh	ARFGAP1 inh conf
CN(C)/C=C/C(=O)c1ccc(Cl)cc1	-6	2	1	0	2	10	.
O=C(COc1ccccc1F)NC12CC3CC(CC(C3)C1)C2	-12	-3	-2	0	7	-7	.
O=c1c(C(c2ccc(F)cc2)c2c(O)nc3n(c2=O)CCS3)c(O)nc2n1CCS2	-16	5	5	27	9	26*	0
CSCCC(C(=O)Nc1c(C)cccc1C)N(Cc1ccccc1)Cc1ccccc1 (centres undefined)	-7	.	.	.	.	-16	.
COc1ccc(/C=C/CN2CCC(n3nccc3NC(=O)C3CCCC3)CC2)cc1	2	-1	2	-7	4	-6	.
O=C(NCC1CCN(c2ccc(S(=O)(=O)N3CCOCC3)cc2)CC1)c1ccc(Cl)cc1	-8	0	11	-6	7	26*	2
COc1cccc(C(=O)NNC2OC(CO)C(O)C2O)c1 (centres undefined)	-8	2	3	-1	-1	42*	8
Cc1ccc(CNC(=O)C2CCCN2C(=O)Nc2ccccc2)cc1 (centres undefined)	-6	4	7	1	7	7	.
Cc1ccc(C(=O)Nc2ccc(S(=O)(=O)N3CCCC3)cc2)o1	-1	0	2	-2	7	26*	-1
CN(C(=O)C(C)(C)C)[C@H]1C[C@H]2c3[nH]c4ccccc4c3CCN2C(=O)[C@H]1CO	-10	.	.	.	.	96*	-3
Cc1ccc(-n2c(=O)cc(N3CCC(C)CC3)[nH]c2=O)cc1	12	4	1	-5	2	26*	3
O=C(NCc1csc(-c2cccs2)n1)Nc1cccc(Cl)c1	2	-2	-2	2	1	26*	6
O=C(COC(=O)c1ccc(O)cc1)Nc1cc(S(=O)(=O)N2CCCCCC2)ccc1Cl	-3	.	.	.	.	26*	1
NC(=O)c1cccc(-c2coc3c(C(=O)NCc4cccnc4)cccc23)c1	-7	.	.	.	.	4	.
N=C1SCC(=O)N1c1ncc(Cc2ccccc2Cl)s1	8	.	-1	4	16	-7	.
